Screening results as filed in PubChem.
Cneo AK release: causes C. neoformans cell lysis; adenylate kinase release luminescence, 4 h; normalised: neutral wells 0, clomiphene wells 100; 360,000 tested, 0.2% active; lysis activity, % at 15 µM;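 active means mean lysis activity across replicates of at least 80%, whatever share of replicates individually reach that level; inactive means mean lysis activity below 80%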
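Material – log-phase Cryptococcus neoformans yeast cells · Input – 5 × 10^6 yeast cells/mL · Medium – fresh YPD growth medium · Doses – single compound concentration per well · Timing – static 4 h at 37 °C with compound, 1 h detection · Detection – adenylate kinase release luminescence · Read-out – signal increase indicating cell lysis · Control set – Clomiphene as positive lysis control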
Statin myotox sup: protects C2C12 myotubes from simvastatin toxicity | ATP luminescence, 48 h; scaled: DMSO 0, geranylgeraniol control 100 | rescue of ATP level, % at 7.49 µM | 330,000 tested, 0.78% active | AID 602340;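 active means mean ATP rescue above about 67%, or every replicate alone reaching that limit, limit read from the data, passing the limit was not always enough; inconclusive means no clear call, values can overlap the other calls; inactive means mean under the limit and some replicate under it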;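 further: myotubes were challenged with 10 µM simvastatin during compound exposure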
DENV2 CPE: protects cells from dengue virus 2 cytopathic effect. DENV2-infected cells, cytopathic effect rescue, plate reader. CPE inhibition, % at 9.99 µM. 350,000 tested, 1.7% active; in the data active means CPE inhibition above about 20%, passing the limit was not always enough; inconclusive means no clear call, values can overlap the other calls; tested in BHK-21 cells;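 further: 0% = median of neutral control wells and 100% = median of positive control wells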
XiGFP reactiv: activators of X-chromosome reactivation in mouse fibroblasts | AID 743238 | 360,000 tested, 0.055% active | activation, % at 7.58 µM | XiGFP mouse fibroblasts, % GFP-positive cells imaging, 3 d; cells co-treated with 5-aza-dC sensitizer; scaled so ellipticine positive control = 100%;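 active means mean normalized replicate activation at least 10% and every replicate at or above 10%; inconclusive means only one of the two criteria met; inactive means mean below 10% and not all replicates reach 10%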;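 further: 0% = median of on-plate neutral control wells and 100% = ellipticine 6 µM median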
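System: SV40-immortalized XiGFP fibroblast cells, line 68-5-11 / Incubation: 3-day compound exposure, then 15 min fixation at room temperature / Compound: single concentration per compound, delivered by pin transfer / Buffer or medium: DMEM plus 5-aza-dC sensitizer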
* marks the source's active call; other numbers are inactive results; ? = inconclusive; nt = no result shown; ! = a repeat was not active. Only some compounds are listed: those with a hit (about 2.1% of all), similar ones and a draw of the others.

SMILES	Cneo AK release	Statin myotox sup	DENV2 CPE	XiGFP reactiv
C[C@H](CO)N1C[C@H](C)[C@H](CN(C)Cc2ccc(C(F)(F)F)cc2)Oc2ccc(NC(=O)CCCN(C)C)cc2C1=O	46.4	6.0	-1.6	0.3
C/C=C\C(=O)Nc1cccc(C2=NOC3(C2)C[C@@H](C(N)=O)N(C(=O)c2ccc(OC)cc2)C3)c1 (stereo not given in full)	nt	nt	22.1*	-0.1
COC(=O)c1ccc2nc(-c3cccc(Br)c3)c(Cc3ccccc3OC)n2c1	nt	nt	-3.8	-0.1
C[C@@H]1CCCCO[C@H](CN(C)S(C)(=O)=O)[C@H](C)CN([C@@H](C)CO)C(=O)c2cc(NC(=O)Cc3ccccc3)ccc2O1	nt	-29.7	nt	-0.3
CCCCOC(=O)c1ccccc1N1C(=O)C2C3CCC(C3)C2C1=O (stereo not given)	0.6	82.5*	?	0.2
Cc1ccc(S(=O)(=O)Nc2ccc3c(c2)CC(=O)N([C@H](C)CO)C[C@@H](C)[C@@H](CN(C)C(=O)Nc2ccc(F)cc2)O3)cc1	0.1	20.7	24.8*	-0.1
O=C(O)c1ccc(N=NN2CCCCCC2)cc1	nt	nt	111.8*	0.0
O=C(COC(=O)Cn1nnc(-c2ccccc2)n1)Nc1ccccc1Br	-1.0	99.7*	-12.7	-0.1
Cc1ccc([C@@H]2C[C@H]3[C@@H](CN2S(=O)(=O)c2ccc(C)cc2)C(=O)C[C@@H](c2ccccc2)N3S(=O)(=O)c2ccc(C)cc2)cc1	1.7	-10.3	15.2	-0.1
COc1ccc(NC(=O)Nc2ccc3c(c2)CC(=O)N([C@H](C)CO)C[C@H](C)[C@H](CN(C)C(=O)NC2CCCCC2)O3)cc1	-2.9	-11.0	29.3*	0.3
Cc1nc2nc(Cc3ccccc3)nn2c(C)c1Cl	0.6	4.8	nt	nt
CN(C)C(=O)N1CCN(C(=O)[C@H]2O[C@@H](n3ccc(N)nc3=O)[C@H](O)[C@@H]2O)CC1	nt	nt	70.2*	0.4
O=C(C1CCCC1)N1CC2(C1)[C@@H](c1ccccc1)[C@H](CO)N2C(=O)c1cccnc1	nt	nt	-9.6	0.0
COc1ccccc1-c1noc(-c2cccs2)n1	-3.0	223.5*	-4.2	nt
C[C@H]1CN([C@@H](C)CO)C(=O)c2cc(C#CC3(O)CCCC3)cnc2O[C@@H]1CN(C)C(=O)CC1CC1	-4.1	25.3	-7.5	-0.7
O=C(NC[C@H]1[C@@H](c2ccccc2)[C@@H](CO)N1C(=O)C1CCC1)NC1CCCC1	97.4*	9.5	19.3	0.5
O=C(C1CC1)N1C[C@H]2[C@@H](c3ccccc31)[C@H](CO)N2C(=O)Cc1ccccn1	-1.1	-11.3	62.9*	0.0
O=C(c1cc(-c2cccs2)on1)N1CCCc2ccccc21	-2.0	4.2	85.2*	0.2
CC(C)c1ccc(NC(=O)Nc2nc(C(C)N)cs2)cc1 (stereo not given)	-1.0	-2.9	-9.6	-0.1
CC(C)c1ccc(NC(=O)Nc2nc(C(N)CCc3ccccc3)cs2)cc1 (stereo not given)	0.7	-151.5	36.8*	-0.1
C[C@H](CO)N1C[C@H](C)[C@H](CN(C)C(=O)c2ccccc2F)Oc2cc(-c3ccc(F)cc3)ccc2S1(=O)=O	-0.6	-8.9	4.0	0.2
O=C(Oc1ccc(N2C(=O)CCC2=O)cc1)c1ccco1	0.0	4.9	nt	nt
CCCCCNC(=O)c1[nH]c(C(F)(F)F)nc1-c1ccccc1	-2.0	-0.2	28.1*	0.2
CCOc1ccc(-c2nc(CSCC(=O)NCCN3CCOCC3)c(C)o2)cc1	nt	101.7*	nt	nt
CCC(=O)N(C)C[C@H]1Oc2cc(-c3ccccc3F)ccc2S(=O)(=O)N([C@H](C)CO)C[C@H]1C	0.0	-2.8	24.5*!	-1.2
SMILES	Cneo AK release	Statin myotox sup	DENV2 CPE	XiGFP reactiv
COc1ccc(C2=CC(=O)CC(c3ccc(OC)cc3)C2)cc1 (stereo not given)	-1.7	4.1	4.9	0.2
O=C(CSc1nc(-c2ccco2)cc(C(F)(F)F)n1)NCCc1ccccc1	nt	89.3*	nt	nt
C[C@@H]1CN([C@H](C)CO)C(=O)c2cc(C#Cc3ccccn3)cnc2O[C@@H]1CN(C)CC1CCCC1	nt	8.8	nt	1.7
COc1ccc(S(=O)(=O)Nc2ccc3c(c2)C(=O)N([C@H](C)CO)C[C@H](C)[C@@H](CN(C)S(=O)(=O)c2ccc(Cl)cc2)OCCCC[C@H](C)O3)cc1	40.0	nt	-2.5	0.2
CCC(=O)N1[C@H](CO)[C@H](c2ccc(-c3ccc(F)cc3)cc2)[C@@H]1CNC(C)=O	81.6*	4.8	?	0.0
Cc1ccc(C(=O)COC(=O)c2cc(Cl)nc3ccccc23)cc1	-0.2	-8.3	nt	nt
CC(C)NC(=O)N(C)C[C@H]1Oc2ccc(NC(=O)Nc3cccc4ccccc34)cc2C(=O)N([C@@H](C)CO)C[C@H]1C	1.2	-0.2	7.6	-0.9
C[C@@H]1CN([C@@H](C)CO)C(=O)Cc2cc(NC(=O)Cc3cn(C)c4ccccc34)ccc2O[C@H]1CN(C)Cc1ccc(Cl)c(Cl)c1	5.6	71.8*	0.6	0.0
COc1ccc(Cn2nnnc2C(c2ccccc2OC)N2CCC(C(N)=O)CC2)cc1 (stereo not given)	-0.7	100.5*	nt	nt
COc1ccc(CNC(=O)COC(=O)CN2C(=O)NC3(CCCC3)C2=O)cc1	2.4	0.9	28.8*	0.1
CC(=O)N(C)C[C@@H]1Oc2cc(C#CCC(C)C)ccc2S(=O)(=O)N([C@H](C)CO)C[C@H]1C	52.7	-16.4	0.8	-0.6
CCC(=O)N(C)C[C@H]1Oc2cc(-c3ccc(C)cc3)ccc2S(=O)(=O)N([C@@H](C)CO)C[C@@H]1C	-2.4	15.3	-5.1	-0.8
CCC(=O)N1CC2(C1)[C@H](c1ccc(-c3ccc(F)cc3)cc1)[C@H](CO)N2C(C)=O	nt	nt	1.4	0.0
C[C@@H]1CN([C@@H](C)CO)C(=O)Cc2cc(NS(=O)(=O)c3ccc(Cl)cc3)ccc2O[C@@H]1CN(C)Cc1ccc(-c2ccccc2)cc1	nt	58.5	nt	0.2
O=C(NC[C@@H]1N[C@@H](CO)[C@@H]1c1ccccc1)c1ccccc1F	2.3	6.4	29.2*	0.2
CN(C)CC#Cc1ccc([C@H]2[C@@H](CO)N(C(=O)C3CCCC3)[C@H]2C#N)cc1	3.0	1.5	-0.2	-0.1
O=C(NCCc1ccncc1)[C@H]1[C@H](CO)[C@H]2Cn3c(ccc(-c4cccc(F)c4)c3=O)[C@@H]1N2	-0.3	0.7	-9.9	0.0
C[C@H]1CN([C@@H](C)CO)C(=O)Cc2cc(NS(=O)(=O)c3ccccc3)ccc2O[C@@H]1CN(C)Cc1ccc(-c2ccccc2)cc1	1.5	3.2	40.1*	-0.6
